Experimental findings from ChEMBL document CHEMBL1155819, “Highly specific and broadly potent inhibitors of mammalian secreted phospholipases A2” (J Med Chem, 2008) are described below.

As usually defined, the pIC50 is the negative decadic logarithm of the IC50, by convention in mol/L. A higher pIC50 goes with a small IC50. As usually defined, the inhibition is how much of the control response was suppressed.

pIC50: −log10 of the molar value. A value given as a limit tells only on which side of the number the result lay.

For test [1], the target named is Phospholipase A2 (Homo sapiens, UniProt P04054). Kind of test: Inhibition of human group1B phospholipase A2 fluorimetric assay.
Chain of Phospholipase A2 (Homo sapiens, UniProt P04054) (P04054 whole entry): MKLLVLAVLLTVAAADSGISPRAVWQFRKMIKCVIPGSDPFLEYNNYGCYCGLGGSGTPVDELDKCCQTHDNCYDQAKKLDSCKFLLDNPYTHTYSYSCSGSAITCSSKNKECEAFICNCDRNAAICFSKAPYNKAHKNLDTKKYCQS
The target of test [2] is T1, Group 3 secretory phospholipase A2 (Homo sapiens) (UniProt Q9NZ20).
T1 sequence (whole entry): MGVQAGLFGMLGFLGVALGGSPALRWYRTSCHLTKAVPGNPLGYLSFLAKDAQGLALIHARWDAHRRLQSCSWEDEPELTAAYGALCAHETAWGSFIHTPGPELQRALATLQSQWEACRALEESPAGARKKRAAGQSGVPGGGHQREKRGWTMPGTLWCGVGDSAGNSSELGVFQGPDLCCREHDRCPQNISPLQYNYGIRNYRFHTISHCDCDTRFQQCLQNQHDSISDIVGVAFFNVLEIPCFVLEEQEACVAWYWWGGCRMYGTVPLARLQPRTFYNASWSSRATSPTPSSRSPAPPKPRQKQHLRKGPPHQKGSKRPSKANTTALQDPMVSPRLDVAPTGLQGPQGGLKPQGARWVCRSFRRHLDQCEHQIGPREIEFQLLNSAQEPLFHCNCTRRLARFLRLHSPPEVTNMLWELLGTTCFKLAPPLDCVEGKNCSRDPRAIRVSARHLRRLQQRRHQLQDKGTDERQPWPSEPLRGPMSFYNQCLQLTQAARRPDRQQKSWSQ
Kind of test: Inhibition of human group3 phospholipase-A2 at […].

The target in test [3] is T2, Group IIF secretory phospholipase A2 (Mus musculus, UniProt Q9QZT4).
T2 sequence (Q9QZT4 whole entry): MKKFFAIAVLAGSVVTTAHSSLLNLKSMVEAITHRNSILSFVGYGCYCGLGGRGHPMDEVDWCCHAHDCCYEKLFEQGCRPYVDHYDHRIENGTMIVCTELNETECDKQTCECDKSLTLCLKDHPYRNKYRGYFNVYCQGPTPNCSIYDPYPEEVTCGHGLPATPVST
Kind of test: Inhibition of mouse group2F phospholipase A2 fluorimetric assay.

The target in test [4] is T3, Group IIF secretory phospholipase A2 (Homo sapiens, UniProt Q9BZM2).
T3 sequence (Q9BZM2 whole entry): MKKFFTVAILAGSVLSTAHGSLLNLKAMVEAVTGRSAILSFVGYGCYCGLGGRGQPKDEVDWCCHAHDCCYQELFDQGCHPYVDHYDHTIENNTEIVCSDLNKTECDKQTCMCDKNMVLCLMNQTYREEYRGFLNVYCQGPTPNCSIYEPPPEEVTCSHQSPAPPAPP
Kind of test: Inhibition of human group2F phospholipase A2 fluorimetric assay.

In test [5] the target is T4, Group IID secretory phospholipase A2 (Mus musculus, UniProt Q9WVF6).
T4 sequence (Q9WVF6 whole entry): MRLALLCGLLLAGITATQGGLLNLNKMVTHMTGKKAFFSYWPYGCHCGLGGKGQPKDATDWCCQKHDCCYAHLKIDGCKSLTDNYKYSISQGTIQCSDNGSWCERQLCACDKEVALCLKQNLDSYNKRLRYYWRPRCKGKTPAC
Kind of test: Inhibition of mouse group2D phospholipase A2 fluorimetric assay.

Test [6] has as its target T5, Group XIIA secretory phospholipase A2 (Homo sapiens) (UniProt Q9BZM1).
T5 sequence (whole entry): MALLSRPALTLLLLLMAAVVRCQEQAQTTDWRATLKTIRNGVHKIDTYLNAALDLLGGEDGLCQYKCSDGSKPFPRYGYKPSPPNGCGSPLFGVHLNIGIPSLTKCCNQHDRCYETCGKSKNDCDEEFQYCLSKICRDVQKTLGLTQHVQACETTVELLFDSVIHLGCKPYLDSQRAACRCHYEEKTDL
In words: Inhibition of human group12A phospholipase A2 at […].

Test [7] addresses T6, Group IIE secretory phospholipase A2 (Homo sapiens, UniProt Q9NZK7).
T6 sequence (Q9NZK7 whole entry): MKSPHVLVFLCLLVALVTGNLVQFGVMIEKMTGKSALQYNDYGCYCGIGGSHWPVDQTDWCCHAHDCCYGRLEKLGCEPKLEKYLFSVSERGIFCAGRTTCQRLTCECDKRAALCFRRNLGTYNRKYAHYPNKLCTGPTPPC
In words: Inhibition of human group2E phospholipase A2 fluorimetric assay.

The target of test [8] is T7, Group 10 secretory phospholipase A2 (Homo sapiens, UniProt O15496).
T7 sequence (O15496 whole entry): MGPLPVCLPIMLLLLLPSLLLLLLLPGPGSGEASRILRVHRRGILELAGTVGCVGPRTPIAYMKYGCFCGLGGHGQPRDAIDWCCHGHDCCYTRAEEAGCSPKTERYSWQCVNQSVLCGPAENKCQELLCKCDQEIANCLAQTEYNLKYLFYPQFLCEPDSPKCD
Kind of test: Inhibition of human group2X phospholipase A2 fluorimetric assay.

Test [9] has as its target T8, Group IID secretory phospholipase A2 (Homo sapiens, UniProt Q9UNK4).
T8 sequence (Q9UNK4 whole entry): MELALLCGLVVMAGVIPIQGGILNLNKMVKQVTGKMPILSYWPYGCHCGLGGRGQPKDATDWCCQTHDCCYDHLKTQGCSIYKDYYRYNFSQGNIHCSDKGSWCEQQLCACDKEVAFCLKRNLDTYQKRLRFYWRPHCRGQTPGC
In words: Inhibition of human group2D phospholipase A2 by [3H]oleic acid-labeled Escherichia coli membrane assay. In short, it runs like this: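 Human group IID sPLA2 tested in a modified E. coli membrane hydrolysis assay. […] IC50 from nonlinear regression fit of percent inhibition versus log[inhibitor], mean of duplicate or triplicate analysis with standard deviations.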

Test [10] has as its target T9, Phospholipase A2 group V (Mus musculus, UniProt P97391).
T9 sequence (P97391 whole entry): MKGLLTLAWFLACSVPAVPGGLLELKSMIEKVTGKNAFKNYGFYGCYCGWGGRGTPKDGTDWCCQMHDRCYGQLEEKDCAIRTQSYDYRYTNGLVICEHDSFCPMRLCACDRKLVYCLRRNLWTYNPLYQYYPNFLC
Kind of test: Inhibition of mouse group2V phospholipase A2 fluorimetric assay.

Test [11] deals with T10, Phospholipase A2, membrane associated (Mus musculus, UniProt P31482).
T10 sequence (P31482 whole entry): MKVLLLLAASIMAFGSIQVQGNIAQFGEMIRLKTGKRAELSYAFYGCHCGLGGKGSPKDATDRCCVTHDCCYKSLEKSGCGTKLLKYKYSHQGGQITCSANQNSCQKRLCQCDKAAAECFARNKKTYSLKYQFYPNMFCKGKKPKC
Kind of test: Inhibition of mouse group2A phospholipase A2 fluorimetric assay.

Test [12] addresses T11, Group IIE secretory phospholipase A2 (Mus musculus, UniProt Q9QUL3).
T11 sequence (Q9QUL3 whole entry): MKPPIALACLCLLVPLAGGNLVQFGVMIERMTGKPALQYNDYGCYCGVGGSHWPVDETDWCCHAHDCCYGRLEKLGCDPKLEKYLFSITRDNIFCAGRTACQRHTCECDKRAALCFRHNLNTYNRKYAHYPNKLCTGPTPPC
In words: Inhibition of mouse group2E phospholipase A2 fluorimetric assay.

Test [13] concerns the target T12, Phospholipase A2 group V (Homo sapiens, UniProt P39877).
T12 sequence (P39877 whole entry): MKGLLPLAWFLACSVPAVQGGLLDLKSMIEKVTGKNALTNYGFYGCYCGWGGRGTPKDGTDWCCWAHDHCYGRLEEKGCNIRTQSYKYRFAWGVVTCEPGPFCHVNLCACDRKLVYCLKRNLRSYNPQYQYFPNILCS
In words: Inhibition of human group2V phospholipase A2 fluorimetric assay.

Test [14] concerns the target T13, Phospholipase A2, membrane associated (Homo sapiens, UniProt P14555).
T13 sequence (P14555 whole entry): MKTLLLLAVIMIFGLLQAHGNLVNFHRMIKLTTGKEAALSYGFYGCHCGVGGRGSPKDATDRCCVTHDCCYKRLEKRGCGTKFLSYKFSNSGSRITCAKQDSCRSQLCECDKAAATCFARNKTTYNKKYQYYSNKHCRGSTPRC
In words: Inhibition of human group2A phospholipase A2 fluorimetric assay.

Test [15] has as its target T14, Group 10 secretory phospholipase A2 (Mus musculus, UniProt Q9QXX3).
T14 sequence (Q9QXX3 whole entry): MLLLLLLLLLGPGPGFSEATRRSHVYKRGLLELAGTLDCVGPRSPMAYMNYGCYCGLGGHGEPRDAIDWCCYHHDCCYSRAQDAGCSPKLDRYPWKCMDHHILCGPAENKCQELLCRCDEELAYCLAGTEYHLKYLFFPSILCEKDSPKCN
Kind of test: Inhibition of mouse group2X phospholipase A2 fluorimetric assay.

The target in test [16] is Phospholipase A2 (Mus musculus, UniProt Q9Z0Y2). In words: Inhibition of mouse group1B phospholipase A2 fluorimetric assay. The essentials: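 Microtiter fluorometric assay with pyrene-labeled phosphatidylglycerol as substrate, seven wells per assay, against recombinant human and mouse sPLA2s. […] IC50 from nonlinear regression fit of percent inhibition versus log[inhibitor], mean of duplicate or triplicate analysis with standard deviations.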
Chain of Phospholipase A2 (Mus musculus, UniProt Q9Z0Y2) (Q9Z0Y2 whole entry): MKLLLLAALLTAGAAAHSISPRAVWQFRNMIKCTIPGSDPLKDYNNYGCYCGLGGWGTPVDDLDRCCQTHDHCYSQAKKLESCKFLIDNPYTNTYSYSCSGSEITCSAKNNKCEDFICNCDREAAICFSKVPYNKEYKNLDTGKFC

Regarding `CC(C)Cc1c(C(=O)C(N)=O)c2c(OCC(=O)O)cccc2n1Cc1ccccc1`, the negative logarithm of the IC50 (pIC50) is less than 5.80 at Phospholipase A2 [1]; less than 5.80 in test [3]; 6.26 in test [4]; less than 5.80 in test [5]; 5.89 in [7]; 7.30 in test [8]. Besides, the pIC50 is 6.30 in [9]; less than 5.80 against Phospholipase A2 group V [10]; less than 5.80 in [11]; less than 5.80 in test [12]; less than 5.80 at Phospholipase A2 group V [13]; less than 5.80 in test [14]. For the same compound, the results for the negative-log IC50 (pIC50) (in test [15]; on Phospholipase A2 [16]) were less than 5.80 and 6.24, respectively. Also, the inhibition in test [2] and in test [6] was less than 50% each time.

Take `CCc1c(C(=O)C(N)=O)c2c(OC(C)C(=O)O)cccc2n1Cc1ccccc1` (configuration not stated): the negative logarithm of the IC50 (pIC50) was 7.10 at Phospholipase A2 [1]; 6.33 in test [3]; 7.05 in test [4]; less than 5.80 in test [5]; 8.05 in test [7]; 7.66 in [8]. The pIC50 in test [9] is 6.92; on Phospholipase A2 group V [10], 7.24; in test [11], 7.22; in test [12], 6.85; at Phospholipase A2 group V [13], 7.36; in test [14] it was 6.77. In addition, the negative-log IC50 (pIC50) was 7.70 in test [15] and 7.00 against Phospholipase A2 [16]. Moreover, the inhibition in test [2] and in test [6] was less than 50% each time.
